In ChEMBL document CHEMBL4411269, “Required Immunoproteasome Subunit Inhibition Profile for Anti-Inflammatory Efficacy and Clinical Candidate KZR-616 ((2 S,3 R)- N-(( S)-3-(Cyclopent-1-en-1-yl)-1-(( R)-2-methyloxiran-2-yl)-1-oxopropan-2-yl)-3-hydroxy-3-(4-methoxyphenyl)-2-(( S)-2-(2-morpholinoacetamido)propanamido)propenamide)” (J Med Chem, 2018):
≈ marks a conversion by molar mass, not a printed value. Calls of active or inactive are those of the source. No cut-off for these calls is given here.

What was measured:
[1] = molecular target: T1, Proteasome subunit beta type-10 (Homo sapiens, UniProt P40306); test: Inhibition of MECL1 in human MOLT4 cells by ELISA; format: cell-based
T1 sequence (P40306 whole entry): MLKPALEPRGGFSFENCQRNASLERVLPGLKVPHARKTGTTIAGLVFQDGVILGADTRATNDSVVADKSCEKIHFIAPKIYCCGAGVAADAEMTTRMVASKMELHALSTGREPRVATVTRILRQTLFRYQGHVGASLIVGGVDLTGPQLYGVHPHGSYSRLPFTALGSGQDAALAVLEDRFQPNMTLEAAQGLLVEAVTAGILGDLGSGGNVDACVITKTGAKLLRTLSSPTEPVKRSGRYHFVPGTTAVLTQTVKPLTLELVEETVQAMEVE

[2] = molecular target: T2, Proteasome subunit beta type-9 (Mus musculus, UniProt P28076); test: Inhibition of LMP2 in mouse A20 cells by ELISA; format: cell-based
T2 sequence (P28076 whole entry): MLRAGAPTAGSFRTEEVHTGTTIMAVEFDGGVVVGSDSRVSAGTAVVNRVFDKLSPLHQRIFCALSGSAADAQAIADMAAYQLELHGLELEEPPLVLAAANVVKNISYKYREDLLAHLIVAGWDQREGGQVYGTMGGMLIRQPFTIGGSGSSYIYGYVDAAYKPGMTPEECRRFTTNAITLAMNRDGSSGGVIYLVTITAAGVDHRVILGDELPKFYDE
Outline: (§1)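 Mouse A20 B-cell lymphoma cell lysate (1 mg/mL, hypotonic 20 mM Tris pH 8, 5 mM EDTA) treated with serially diluted compound for 1 h at 25 °C. Then 5 μM biotinylated active-site probe for 2 h at 25 °C, guanidine denaturation and streptavidin bead capture. Subunit-specific antibody and HRP chemiluminescence, signal normalized to protein, IC50 from percent activity versus DMSO controls.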

[3] = molecular target: T3, Proteasome subunit beta type-5 (Mus musculus, UniProt O55234); test: Inhibition of 20S proteosome beta 5 in mouse A20 cells by ELISA; format: cell-based
T3 sequence (O55234 whole entry): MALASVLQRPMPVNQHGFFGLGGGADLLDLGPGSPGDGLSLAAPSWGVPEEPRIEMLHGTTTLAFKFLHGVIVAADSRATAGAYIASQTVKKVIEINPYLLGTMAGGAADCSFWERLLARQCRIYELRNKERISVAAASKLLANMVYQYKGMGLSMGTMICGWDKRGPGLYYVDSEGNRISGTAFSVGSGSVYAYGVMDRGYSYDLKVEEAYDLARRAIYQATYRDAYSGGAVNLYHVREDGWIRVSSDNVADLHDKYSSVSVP

[4] = molecular target: T4, Proteasome Macropain subunit MB1 (Homo sapiens, UniProt P28074); test: Inhibition of 20S proteosome beta 5 in human MOLT4 cells by ELISA; format: cell-based
T4 sequence (P28074 whole entry): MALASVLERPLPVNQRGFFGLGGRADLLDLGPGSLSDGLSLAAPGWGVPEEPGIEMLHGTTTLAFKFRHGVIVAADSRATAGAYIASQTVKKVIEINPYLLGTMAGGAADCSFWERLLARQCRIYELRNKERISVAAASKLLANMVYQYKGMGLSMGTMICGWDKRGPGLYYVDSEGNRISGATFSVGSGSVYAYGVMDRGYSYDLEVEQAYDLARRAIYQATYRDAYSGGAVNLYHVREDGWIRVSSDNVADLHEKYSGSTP

[5] = molecular target: T5, Proteasome subunit beta type-9 (Homo sapiens, UniProt P28065); test: Inhibition of LMP2 in human MOLT4 cells by ELISA; format: cell-based
T5 sequence (P28065 whole entry): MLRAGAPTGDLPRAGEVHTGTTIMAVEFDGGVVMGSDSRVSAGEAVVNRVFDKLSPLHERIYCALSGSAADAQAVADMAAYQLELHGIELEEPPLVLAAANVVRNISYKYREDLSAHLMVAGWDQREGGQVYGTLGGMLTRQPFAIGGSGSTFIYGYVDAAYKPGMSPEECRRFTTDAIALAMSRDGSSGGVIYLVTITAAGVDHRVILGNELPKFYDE

[6] = Solubility of the compound in phosphate buffer at pH 7.2 at 10 mg/ml after 24 hrs by HPLC-UV method; format: physicochemical
Outline: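 Compound shaken at a target 10 mg/mL in 50 mM potassium phosphate buffer for 24 h at 25 °C, then centrifuged at 15 000 rpm for 15 min. Supernatant diluted 100-fold in DMSO and quantified by HPLC-UV (220/254/280 nm) against a three-level DMSO standard curve, in duplicate.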

[7] = molecular target: T6, Proteasome subunit beta type-8 (Mus musculus, UniProt P28063); test: Inhibition of LMP7 in mouse A20 cells by ELISA; format: cell-based; outline: as §1
T6 sequence (P28063 whole entry): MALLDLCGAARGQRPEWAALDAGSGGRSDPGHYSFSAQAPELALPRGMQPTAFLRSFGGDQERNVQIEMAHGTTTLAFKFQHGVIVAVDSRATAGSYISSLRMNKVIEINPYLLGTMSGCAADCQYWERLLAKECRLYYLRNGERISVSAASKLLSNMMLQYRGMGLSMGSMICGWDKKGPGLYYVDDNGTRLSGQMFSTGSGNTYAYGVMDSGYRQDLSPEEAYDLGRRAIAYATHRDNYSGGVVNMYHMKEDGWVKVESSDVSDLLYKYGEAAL

[8] = molecular target: T7, Proteasome subunit beta type-10 (Mus musculus, UniProt O35955); test: Inhibition of MECL1 in mouse A20 cells by ELISA; format: cell-based; outline: as §1
T7 sequence (O35955 whole entry): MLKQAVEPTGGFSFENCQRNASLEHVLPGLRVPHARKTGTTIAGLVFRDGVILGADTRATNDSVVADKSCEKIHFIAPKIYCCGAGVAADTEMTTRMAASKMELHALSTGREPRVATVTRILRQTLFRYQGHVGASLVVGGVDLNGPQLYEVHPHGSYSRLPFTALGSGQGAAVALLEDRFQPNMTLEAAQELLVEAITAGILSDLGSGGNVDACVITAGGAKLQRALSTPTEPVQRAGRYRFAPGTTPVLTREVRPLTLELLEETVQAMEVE

[9] = tested on: PBMC; test: Antiinflammatory activity in human PBMC assessed as reduction in anti-CD3/CD28 antibody-stimulated TNF-alpha expression at 250 nM preincubated for 1 hr followed by anti-CD3/CD28 antibody stimulation measured after 24 hrs by ELISA; format: functional, cell-based
Outline: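 Healthy-donor PBMC, thawed from cryopreservation, 250 000 cells/well in RPMI 1640/5% FBS. Pretreated 1 h at 37 °C with compound alone or combined (0.1% DMSO final), washed 4 times, then stimulated 24 h with anti-CD3 and anti-CD28 antibodies. TNFα and IFNγ in supernatants by electrochemiluminescent ELISA; expressed relative to DMSO-treated controls (n = 6).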

[10] = tested on: PBMC; test: Antiinflammatory activity in human PBMC assessed as reduction in LPS-stimulated TNF-alpha expression at 250 nM preincubated for 1 hr followed by LPS stimulation measured after 24 hrs by ELISA; format: functional, cell-based
Outline: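 Cryopreserved healthy-donor PBMC in RPMI 1640 with 5% heat-inactivated FBS, 250 000 cells/well. Compound (0.1% DMSO final) for 1 h at 37 °C, 5% CO2, then 4 washes with medium. Stimulated with 1 μg/mL LPS for 24 h; supernatant TNFα, IL-6 and IL-12/23p40 by electrochemiluminescent immunoassay. Mean level relative to DMSO controls, n = 6.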

Row | Structure (SMILES) | IC50 [1] | IC50 [2] | IC50 [3] | IC50 [4] | IC50 [5] | solubility at 24 h [6] | IC50 [7] | IC50 [8] | Activity [9] | Activity [10]
1 | COc1ccc(C[C@H](NC(=O)[C@@H](C)NC(=O)[C@H]2CC[C@H](O)CC2)C(=O)N[C@@H](CC2=CCCC2)C(=O)[C@@]2(C)CO2)cc1 | > 25000 nM | 3.96 µM | 2650 nM | 2670 nM | 1850 nM | 491 µg/mL (≈ 862 µM) | 374 nM | – | – | –
2 | Cc1ccc(CC[C@H](NC(=O)[C@H](Cc2ccccc2)NC(=O)[C@H](CC(C)C)NC(=O)CN2CCCCCC2)C(=O)[C@@]2(C)CO2)cc1 | 71 nM | > 25 µM | 378 nM | 486 nM | > 25000 nM | 7 µg/mL (≈ 11.1 µM) | 1920 nM | 305 nM | inactive | inactive
3 | COc1ccc([C@@H](O)[C@H](NC(=O)[C@H](C)NC(=O)CN2CCOCC2)C(=O)N[C@@H](CC2=CCCC2)C(=O)[C@@]2(C)CO2)cc1 [ZETOMIPZOMIB] | 623 nM | 0.179 µM | 483 nM | 688 nM | 131 nM | 7070 µg/mL (≈ 12100 µM) | 57 nM | 522 nM | Active | Active
